Results reported in ChEMBL document CHEMBL4513216, “Probing the Open Global Health Chemical Diversity Library for Multistage-Active Starting Points for Next-Generation Antimalarials” (ACS Infect Dis, 2020).

Assay: Toxicity liver stage against HepG2, at 10uM
Format: cell-based
Design: test concentration 10 uM, cell line HepG2-A16-CD81EGFP
Details: human, HepG2-A16-CD81EGFP cells; read-out: INHIBITION
How it was run: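 Uninfected HepG2-A16-CD81EGFP cells, 3 × 10^3 per well, 1536-well, plated on prespotted compound at 10 μM final, parasite-free screening media added to match infected plates; puromycin 10 μM positive, DMSO 0.5% negative; run in parallel with 48 h PbLuc assay at 37 °C, 5% CO2; viability by CellTiter-Glo luminescence, normalized to controls.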

SMILES | cytotoxicity at 10 µM
O=C(NC1CCCCC1)c1ccc(COCC(F)(F)F)o1 | 14.1%
O=C(O)CCC(=O)N1CCC(c2noc3cc(F)ccc23)CC1 | -14.8%
CC(C)Oc1ccc(CC2=N[C@](C)(CO)CO2)cc1 | 16.3%
COc1cccc(C(O)CN2CCN(c3cccc(C)c3)CC2)c1 (stereo not drawn) | -3.85%
COc1nn(C)cc1C(=O)NCC1(O)CCOCC1 | -14.7%
CC(C)(C)C(=O)NCc1cnn2ccccc12 | -10.6%
CCN1C[C@@H]2CN(C(=O)C3CC=CC3)C[C@@H]2C1=O | 2.35%
CC1N(CC2CC2)C(=O)COC12CCN(C(=O)c1cnccn1)CC2 (stereo not drawn) | -2.57%
CC(C)NC(=O)C1CCC2(CCN(c3ncccn3)CC2)CO1 (stereo not drawn) | 0.442%
O=C(COc1coc(CN2CCCCC2)cc1=O)c1ccccc1 | 8.44%
O=C1COc2ccc(S(=O)(=O)N3CCOCC3)c3c2N1CCC3 | 7.55%
O=C(NCc1ccco1)N1CCCCC1c1nc(C2CC2)no1 (stereo not drawn) | -7.86%
Cc1noc([C@@]23CCO[C@@H]2CCN(C(=O)C2CCOCC2)C3)n1 | 1.68%
CC(=O)N1CC[C@H]2OCC[C@@]2(C(=O)NCc2ccco2)C1 | 0.253%
COc1cccc(S(=O)(=O)N2CCn3cnc(COCC4CC4)c3C2)c1 | -18.9%
CC(Cn1cc(Br)cn1)C(=O)Nc1ccn(C)n1 (stereo not drawn) | -4.49%
COC(=O)c1ccnn1COc1ccc(Cl)cc1 | -14.8%
CCNC(=O)[C@H]1CN(Cc2ccccc2)C[C@@H]1C(=O)c1ccccc1 | 3.08%
Cc1nn(C)c(C)c1-c1ccc(=O)n(C(C)C(=O)NCc2ccco2)n1 (stereo not drawn) | 6.93%
c1cc(C2CN(C3CCCCC3)C2)n[nH]1 | 4.18%
CNC(=O)CCc1cc(C2CCN(c3cnccn3)CC2)nc(C)n1 | -4.65%
CN1CCC(c2n[nH]cc2-c2ccnc(N)c2)C1 (stereo not drawn) | 3.79%
CNc1cccc(C2CCCN(Cc3ncc[nH]3)C2)n1 (stereo not drawn) | -18%

SMILES | cytotoxicity at 10 µM
CC(=O)N1CCCC(c2ccccn2)C1 (stereo not drawn) | -23.7%
NC(=O)C1(c2cnccn2)CCCN1Cc1cccc(Cl)c1 (stereo not drawn) | -2.5%
CCOc1cccnc1C(=O)N1CCCN(c2nc(C)cs2)CC1 | 5.6%
O=C(Cc1cccc(F)c1F)NC1COc2ccccc2C1=O (stereo not drawn) | 10.4%
Cc1cnn(CC(=O)Nc2cc(-n3nnnc3C3CC3)ccc2F)c1 | -5.46%
CCC(c1ccc(F)cc1)S(=O)(=O)CCO (stereo not drawn) | -136%
COCCN(Cc1ccc(C)o1)C(=O)Nc1ncc(C)s1 | 10%
Cc1nsc(N2CCCN(C(=O)CCc3ccsc3)CC2)n1 | 3.8%
N#Cc1cccc(S(=O)(=O)N(CC2CCC2)c2cn[nH]c2)c1 | 10.9%
CCc1noc(C(C)N2CCCN(Cc3noc(C4CC4)n3)CC2)n1 (stereo not drawn) | -6.87%
CC(CNC(=O)OC(C)(C)C)N(C)C(=O)COc1ccccc1C#N (stereo not drawn) | 1.39%
O=C(NCCCn1cccn1)c1nc2ccccc2[nH]1 | -7.16%
CC(C)NC(=O)NC(C)c1nc(-c2ccccc2)cs1 (stereo not drawn) | -11.1%
O=C(c1sccc1C1CC1)N1CCCN(c2cccnn2)CC1 | -8.67%
Cc1ccc(-n2cc(C(=O)N3CCn4c(C)nnc4C3)nn2)cc1 | -141%
Cc1ncsc1C(=O)N1CCN(Cc2cscn2)CC1 | -2.65%
CCOCC(=O)Nc1cc(C)cnc1OC | 4.04%
CC(CC(=O)NCCS(N)(=O)=O)C1CCCCC1 (stereo not drawn) | -9.52%
N#Cc1ccc(OCCn2cccn2)cc1 | 11.2%
COc1ccccc1-c1cc(NC(=O)COCC2CC2)[nH]n1 | -116%
CC(Cn1cccn1)NCCS(=O)(=O)c1ccccc1 (stereo not drawn) | -3.63%
CCN(CCC(=O)OC)C(=O)c1cc(F)cc2[nH]cnc12 | -7.37%
COc1ccc(C(N)=O)cc1NCc1ncc(C(C)(C)C)o1 | -8.2%

SMILES | cytotoxicity at 10 µM
CC(O)CN1CCC(CNCc2ccc(C#N)cc2)CC1 (stereo not drawn) | 8.83%
COC(=O)CNC(=O)C12CCC(=O)N1c1cc(Cl)ccc1S2 (stereo not drawn) | -0.748%
CCn1nc2c(cc1=O)CN(Cc1nc(N)c3ccccc3n1)CC2 | -5.59%
COCC(=O)N1CC(C(=O)NCC2CC2)C2(CCOCC2)C1 (stereo not drawn) | -105%
Cc1noc([C@]23COC[C@H]2CN(C(=O)N2CCCC2)C3)n1 | -103%
Cn1cccc1C(=O)N1CCO[C@@H]2CN(Cc3ccco3)C[C@@H]2C1 | -97.3%
CNC(=O)NCC1CCC2(CCN(c3ncccn3)CC2)CO1 (stereo not drawn) | -107%
O=C(c1ccno1)N1CCn2cc(CN3CCCCC3)nc2C1 | -77.2%
C[C@@H]1C[C@@H]2CCN(Cc3ccncc3)C[C@H]2O1 | -72.9%
O=C(c1cnccn1)N1CCN2C[C@H](Oc3cccnc3)C[C@H]2C1 | 4.62%
C[C@H]1C[C@@H]2CCN(Cc3ccccn3)C[C@H]2O1 | 5.66%
COC(C)(C)C(=O)N1Cc2cnc(C(C)(C)C)nc2C1 | -121%
COc1cccc(OCCc2cncc(C(N)=O)c2)c1 | -135%
CCC1CN(C(=O)c2cc(CN(C)CCc3ccccc3)on2)CCO1 (stereo not drawn) | -4.12%
Cc1ccnc(N2CCCC(c3nccn3C(C)C)C2)n1 (stereo not drawn) | -9.63%
Cc1nc(CN(C)Cc2csc(-c3cccs3)n2)co1 | -6.06%
Cc1oc(-c2cccc(F)c2F)nc1CN(C)CCC(C)(C)O | -4.47%
Cc1nc(NCC(O)CN2CCCCCC2)c2c(C)noc2n1 (stereo not drawn) | -5.78%
CCCN1CCCn2nc(CNC(=O)CC3CCS(=O)(=O)C3)cc2C1 (stereo not drawn) | -2.1%
NC(=O)C1CCCN(c2ncnc3c2Cc2ccccc2OC3)C1 (stereo not drawn) | -5.64%
CN1CCCN(c2cnn(Cc3ccc(C(C)(C)C)cc3)c(=O)c2)CC1 | 11.1%
CC(=O)NCCC1CCCCN1S(=O)(=O)c1cccc(Cl)c1 (stereo not drawn) | -125%
Cc1nn(C)c(C)c1NC(=O)c1cccc(CN2C[C@H]3CC[C@@H](C2)N3)c1 | -0.277%

SMILES | cytotoxicity at 10 µM
Cc1nc(NC(=O)N2CCCC(C(F)(F)F)C2)nn1C (stereo not drawn) | 9.56%
Cc1ccsc1CCNC(=O)C1(Oc2cccnc2C)CCNCC1 | -2.37%
CCCc1nnc(NCCCn2nc(C)c(Cl)c2C)o1 | -0.351%
O=C(NCc1ccc(C(=O)N2CCCC2)cc1)c1cn2c(n1)CNCC2 | -10.2%
CC(=O)NCCc1cn(-c2cc(F)ccc2C)cn1 | -1.47%
CC(C)c1nc(CN(C)Cc2ncccc2C(=O)O)cs1 | -15.3%
COCc1nc2ncc3c(=O)n(-c4cccc(OC)c4)ccc3n2n1 | 8.99%
O=C(CCc1nc(Cl)n[nH]1)N[C@H]1CC[C@H]1NC1Cc2ccccc2C1 | -1.74%
O=C(NCCN1CCNC1=O)c1cnc(-c2cccnc2)nc1 | -0.885%
CC(C)c1ncc(S(C)(=O)=O)c(C2CCCNC2)n1 (stereo not drawn) | -1.34%
COC(=O)CCC(=O)N1CCc2[nH]nc(-c3ccc(F)c(F)c3)c2C1 | 0.604%
C1CC(c2noc(C3CC3)n2)N(Cc2nnc(C3CC3)o2)C1 (stereo not drawn) | -5.83%
Cc1ccc(NC(=O)C2CSCN2C(=O)c2ccncc2)c(C)c1 (stereo not drawn) | -10.4%
c1cncc(-c2noc(CN3CCOC(Cn4cccn4)C3)n2)c1 (stereo not drawn) | -11.4%
COc1cc(CNC2CCc3nc(C(C)C)nn3C2)cc2c1OCO2 (stereo not drawn) | -5.82%
Cc1nnc(NC(=O)CN2CCCC(Cn3cncn3)C2)s1 (stereo not drawn) | 1.71%
Cc1cnn(CC2CN(CC(=O)N3CCc4ccccc43)CCO2)c1 (stereo not drawn) | -0.77%
Cc1nc(C(=O)N2CCCC2c2c(C)nn(C)c2C)ccc1C#N (stereo not drawn) | -6.16%
O=C(CCc1ccccc1F)NS(=O)(=O)c1ccc2c(c1)OCCCO2 | -3.2%
Cc1cc(C)n(C2CN(CC(=O)N3CCOCC3)C2)n1 | -3.2%
CN(Cc1nnc2n1CCC2)C(=O)NCCc1ccc2c(c1)OCO2 | -4.77%
O=C(NCCN1CCCCC1)c1ccoc1 | -11.3%
Cc1cc(N2CCC(CC(N)=O)CC2)nc(-c2ccncc2)n1 | -7.22%

SMILES | cytotoxicity at 10 µM
CCN(Cc1ccc2c(c1)OCCO2)C(=O)NCc1nc(C)cs1 | 1.47%
Cc1nnc(N2CCC(CNC(=O)OC(C)(C)C)CC2)c(C#N)c1C | 2.6%
O=C(C1CN(Cc2ccsc2)Cc2ccnn2C1)N1CCCC1 (stereo not drawn) | -6.93%
COCCC(=O)N1CC2(CCN(Cc3cccc(Cl)c3)CC2)C1 | 5.63%
CCN(CC)c1ncc2c(c1C(=O)O)CCN(C1CCOC1)C2 (stereo not drawn) | 15.7%
O=C(NC1CC1)N1CCc2ncc(CN3CCOCC3)n2CC1 | -76.5%
C1CN(CC2CC2)C(COCC2CC2)c2nnn(CC3CC3)c21 (stereo not drawn) | -3.66%
Cn1cnc2c1C(COCc1ccccc1)N(Cc1ccncc1)CC2 (stereo not drawn) | -1.99%
Cc1ccc(CN2CCOC3(CCN(C(=O)N4CCCC4)CC3)C2)cc1 | 5.7%
CCOC1COC2(CCN(c3ccccn3)CC2)C1 (stereo not drawn) | 3.77%
O=C(NCc1ccco1)[C@H]1COC[C@H]2CN(Cc3ccccn3)C[C@H]21 | -72.4%
Cc1cnnn1Cc1ncn2c1CN(Cc1cccs1)CCC2 | 3.58%
CC(C)OCc1ncn2c1CN(Cc1cccs1)CCC2 | 8.44%
CC(NCc1ccncc1)c1ccc(N2CCN(C)CC2)c(F)c1 (stereo not drawn) | 27.8%
Cc1ccc(N2CC3(CCN(Cc4nccn4C)C3)CC2=O)s1 (stereo not drawn) | -81.9%
c1cc(C2CC2)n2cnc(C3CN(Cc4nccs4)CCO3)c2c1 (stereo not drawn) | 1.49%
O=C(CC1CC1)N1C[C@@H]2CCN(c3cnccn3)C[C@@H]2C1 | 5.03%
CCN1CCO[C@@H]2CN(S(=O)(=O)c3cccs3)CC[C@@H]2C1 | 4.82%
CN(C)Cc1noc2c1CN(Cc1ccsc1)CC2 | -2.88%
CC(c1ccccc1)n1cc2nc(N(C)C)[nH]cc-2c1=O (stereo not drawn) | -25.5%
Cn1nc(Br)c2c(NCCN)ncnc21 | 20.2%
